Bioassay records deposited in PubChem by several laboratories.
Most compounds without a hit are left out; they make up all but 3.8% or so of the library.
TMEM16A act: activates or potentiates the mouse TMEM16A chloride channel; Q8BHY3; B-score at 10 µM; HEK293 TMEM16A/YFP-H148Q/I152L, iodide quench fluorescence; active compounds read low; 0.3% of 340,000 active; AID 623877;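 active = fluorescence-ratio B-score plate-corrected deviation score at least 3 library SD below zero, with starting fluorescence score within 5 deviations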;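 also: channel opened by trigger with iodide after compound preincubation; score built on the fluorescence ratio of max minus min over baseline; more negative score means more quench and so TMEM16A activation or potentiation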
Beta apoptosis: blocks beta cell apoptosis; INS-1E cytokine-induced death, ATP luminescence, 48 h; percent of positive-control rescue, neutral wells zero; protection from apoptosis, % (concentration not given with the values); 0.8% of 300,000 active; AID 435005;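 active = Every replicate reaches about 75%, or at least half do and their mean reaches it too, limit read from the data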;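 also: 0% = cytokine-treated negative control wells and 100% = positive control rescue; higher means more ATP so stronger rescue from cytokine killing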
ANO1 block: mouse TMEM16A channel inhibition, primary screen. Q8BHY3. HEK293 TMEM16A/YFP iodide influx fluorescence, ionomycin. normalized B-score (activity score, 25-100; higher = stronger inhibition) at 10 µM. 1.2% of 310,000 active. AID 588511;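 active = ratio plate-corrected score three or more library SD toward inhibition, starting fluorescence score within five deviations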;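 also: score derived from kinetic fluorescence span divided by baseline fluorescence per well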
CSC inhib: blocks cancer stem cells | cancer stem cell-like cells viability, luminescence | inhibition, % at 7.5 µM | 1.1% of 300,000 active; in the data active = inhibition above about 75%; tested in HMLE shEcad cells
MC4R antag cAMP: antagonists of human melanocortin 4 receptor (MC4R); P32245; MC4R-expressing cells, MTII-stimulated cAMP, LANCE TR-FRET; inhibition, % at 6.5 µM; 0.48% of 360,000 active;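 active = inhibition above its plate's cutoff, the mean of tested wells on that plate plus 3 SD, cut at about 29% in these data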;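 also: 0% = Melanotan II alone and 100% = Melanotan II plus saturating MCL0020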
Target sequence (P32245 whole entry, looked up): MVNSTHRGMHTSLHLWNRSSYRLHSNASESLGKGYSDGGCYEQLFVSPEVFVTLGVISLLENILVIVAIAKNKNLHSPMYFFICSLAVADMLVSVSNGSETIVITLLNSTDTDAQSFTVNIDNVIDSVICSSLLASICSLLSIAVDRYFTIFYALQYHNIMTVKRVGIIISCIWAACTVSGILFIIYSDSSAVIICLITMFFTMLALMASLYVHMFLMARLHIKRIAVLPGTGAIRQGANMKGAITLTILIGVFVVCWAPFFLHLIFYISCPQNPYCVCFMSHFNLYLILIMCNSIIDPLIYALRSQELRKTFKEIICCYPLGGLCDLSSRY
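material = U2OS cells stably expressing human melanocortin 4 receptor (MC4R) | also added = Melanotan II challenge | dosing = single nominal compound dose of 6.5 µM | detection = TR-FRET with Eu-cAMP and labeled anti-cAMP, 671 nm | replication = singlicate | timing = compound 30 min, challenge 1 h, detection 1 h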
MC4R ag barr: agonists of human melanocortin 4 receptor (MC4R) beta-arrestin; P32245; U2OS MC4R beta-arrestin complementation, luminescence; percent of melanotan II response, DMSO zero; activation, % at 8.9 µM; 0.98% of 360,000 active;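 active = activation above a per-plate cutoff, the mean activation of sample wells on that plate plus 3 SD, cut at about 8% in these data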
MC4R barr conf: human MC4R beta-arrestin agonism confirmation. shares compounds with MC4R ag barr. U2OS MC4R beta-arrestin recruitment, luminescence; scaled DMSO 0%, Melanotan II 100%. activation, % at 8.9 µM. 31% of 2,400 active. AID 602192;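 active = mean activation across replicates above the hit cutoff set in the earlier primary screen, cut at about 8% in these data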
MOR-DOR barr ag: counter-screen for MC4R agonists: agonists of mu-delta opioid heterodimer; 5.8% of 2,400 active; activation, % at 9.2 µM; AID 602194; U2OS PathHunter beta-arrestin, beta-gal luminescence; percent of deltorphin B response, DMSO zero; shares compounds with MC4R ag barr;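 active = mean activation across replicates exceeds the hit threshold derived in the earlier primary screen, cut at about 18% in these data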;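 also: 100% = deltorphin B at 0.9 µM final and 0% = DMSO alone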
The depositor's hits bear a star; i = inactive; . = no result given.

SMILES	TMEM16A act	Beta apoptosis	ANO1 block	CSC inhib	MC4R antag cAMP	MC4R ag barr	MC4R barr conf	MOR-DOR barr ag
O=C(COC(=O)C12CC3CC(CC(C3)C1)C2)NNC(=O)c1ccccc1	i	-8	.	8	13	0	.	.
CCc1ccc(C(O)c2ncc(-c3ccc4ccccc4c3)[nH]2)cc1 (centres undefined)	.	.	.	.	10	17*	7	8
O=C(Nc1ccccc1-c1ccccc1)c1cc(C(F)(F)F)cc(C(F)(F)F)c1	i	-13	i	-10	13	17*	-1	4
O=C(Nc1nnc(SCc2ccccc2)s1)c1cc2c(s1)CCCC2	i	5	i	-5	-3	20*	8.3*	3
CCCS(=O)(=O)NC(=O)C1(C)CCN(C(=O)c2cc(C)nn2C(C)(C)C)C1 (centres undefined)	.	.	.	.	-4	-2	.	.
CCOC(=O)N1CCC(N2C(=O)c3ccc(C(=O)Nc4cccc(OC)c4)cc3C2=O)CC1	i	5	i	-12	1	12*	2	4
COc1ccc(C(NC(=O)C2CCN(CCOc3ccc(F)cc3)CC2)c2cccs2)cc1 (centres undefined)	.	.	.	.	4	-2	.	.
COc1ccc(C(C)=O)cc1CSc1nc2ccccc2c(=O)n1-c1ccccc1	i	0	i	3	-24	16*	3	2
CC(=O)c1cccc(NC(=O)c2ccccc2OCc2ccc(F)cc2)c1	i	6	i	3	-10	14*	-1	4
COC(=O)CCCN1C(=O)NC(c2ccc(-c3ccccc3)cc2)C(C(=O)OCc2ccccc2)=C1C (centres undefined)	.	.	.	.	6	12*	12*	3
Fc1ccc(Cn2c(-c3cscn3)nc3ccccc32)c(Cl)c1	i	.	i	-2	4	9.7*	3	8
O=c1[nH]nnc2cc(Cl)ccc12	i	.	.	.	6	-2	.	.
Cc1c(P(=S)(c2ccccc2)c2ccccc2)[n+]2ccccc2n1C/C=C/c1ccccc1	.	.	.	.	15	15*	6	37*
Nc1ccc(O)cc1C(=O)OCC(=O)c1ccc(C2CCCCC2)cc1	i	-1	i	70	7	21*	12*	14
CCN(Cc1cccc(F)c1)C(=O)c1ccc2ccccc2n1	i	-9	i	-7	-2	0	.	.
COc1ccc(-c2cc3nc(-c4ccccc4)cc(N4CCC5(CC4)OCCO5)n3n2)cc1	i	19	i	34	4	1	.	.
O=C(COC(=O)c1ccccc1Nc1ccccc1)Nc1ccccc1	i	5	i	13	4	15*	3	8
N#Cc1cccc(S(=O)(=O)NCCOc2ccccc2F)c1	i	-6	.	6	8	-1	.	.
O=C(CCCn1c(SCC(=O)c2ccc(F)cc2)nc2ccccc2c1=O)NCc1ccccc1	i	3	25*	0	12	24*	2	13
O=C(CCc1nc2ccccc2c(=O)[nH]1)Nc1ccc(F)cc1	i	-8	i	11	5	-1	.	.
Cc1ccc(NC(=O)CN(C)C(=O)CSc2nnc(C)s2)cc1	i	2	.	-17	10	-2	.	.
CC(=O)c1cccc(-c2cnc3c(NC=O)cc(-c4ccc(F)cc4)cn23)c1	.	.	.	.	5	14*	15*	4
COc1ccc(CN2CCC2(C)C(=O)Nc2cnc3ccccc3c2)c2ccccc12 (centres undefined)	.	.	.	.	0	0	.	.
CCOC(=O)C1(Cc2cccc(OC)c2)CCN(C/C=C/c2ccccc2)CC1	i	8	i	6	-2	12*	10*	10
COc1c(Cl)cc(Cl)cc1/C=N/NC(=O)c1nnn(-c2nonc2N)c1CN1CCC(C)CC1	i	26	i	22	4	-2	.	.
SMILES	TMEM16A act	Beta apoptosis	ANO1 block	CSC inhib	MC4R antag cAMP	MC4R ag barr	MC4R barr conf	MOR-DOR barr ag
COc1cccc(CNC(=O)C2CCN(S(=O)(=O)c3ccc(-n4cnnn4)cc3)CC2)c1	i	8	i	8	3	3	.	.
CCn1nc(NC(=O)c2cccnc2)c2cc3cccc(C)c3nc21	i	3	i	-3	1	17*	0	3
O=c1[nH]c(CSc2ncccn2)nc2c1cnn2-c1ccccc1	i	-5	i	-1	-8	2	.	.
O=C(NC(c1ccccc1)c1ccsc1)C1CCN(CCOc2ccc(Cl)cc2Cl)CC1 (centres undefined)	.	.	.	.	-1	54*	47*	9
Cc1nn(Cc2ccccc2)c(C)c1C(=O)NCCN1C(=O)S/C(=C\c2ccccc2)C1=O	i	-16	i	-1	1	11*	1	1
O=C(Nc1ccccc1)c1ccc(OC(=O)c2ccccc2)cc1	i	.	i	1	-2	9.8*	5	2
Cc1ccc(NC(=O)C2C3/C=C\CCCCC32)cc1C (centres undefined)	i	.	i	.	-4	19*	2	6
Nc1nc(-c2cc(O)ccc2[N+](=O)[O-])cc(-c2ccccc2)c1[N+](=O)[O-]	i	63	i	13	-17	11*	1	3
COc1cccc(CNCCc2c[nH]c3ccccc23)c1OCc1ccc(F)cc1	i	24	i	15	0	2	.	.
COc1ccc(CC(=O)Nc2ccc(N3CCOCC3)cc2)cc1OC	i	-7	i	-2	6	9.6*	9.6*	10
Cc1ccc(-c2nnc(-c3ccc4ccccc4c3)o2)cc1	i	.	.	.	3	10*	-4	1
COc1ccc(CC(=O)Oc2ccccc2Cl)cc1S(=O)(=O)N1CCOCC1	i	-1	i	6	22	-1	.	.
Cc1ccc(C)c(NC(=O)CN(C)C(=O)c2ccccc2Cc2ccccc2)c1	i	-5	i	6	7	-3	.	.
C=CCc1cc(/C=N\NC(=O)CSc2nnc(CCCc3ccc(OC)c(C)c3)o2)cc(OC)c1O	i	-2	i	-7	4	23*	0	4
COC(=O)c1cc2ccsc2n1CC(=O)Nc1ccc(N(C)C)cc1	i	7	i	-8	20	-2	.	.
O=C(O)c1ccccc1C(=O)c1cccc2ccccc12	i	0	i	-7	5	0	.	.
